Reference: ChEMBL document CHEMBL3872212, “Synthesis, antimicrobial activity and advances in structure-activity relationships (SARs) of novel tri-substituted thiazole derivatives” (2016)
In brackets after ≈: the same amount, converted by molar mass.

What was measured:
Assay type in all cases: functional
Bacillus spizizenii [1] = experiment: Ratio of MBC to MIC for Bacillus subtilis ATCC 6633
Staphylococcus aureus [2] = experiment: Bactericidal activity against Staphylococcus aureus ATCC 19433 measured after 24 hrs by broth dilution method
Outline: (§1)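 MBC/MFC is found by further steps carried out once the MIC has been determined.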

Aspergillus niger [3] = experiment: Antifungal activity against Aspergillus niger MTCC 1881 at 200 ug/mL incubated at 4 degC for 24 hrs followed by subsequent incubation at 37.5 degC for 3 days by poisoned food method; conditions: read-out: DIZ
Proteus vulgaris [4] = experiment: Ratio of MBC to MIC for Proteus vulgaris […]
Proteus vulgaris [5] = experiment: Antibacterial activity against Proteus vulgaris […] at 200 ug/mL measured after 24 hrs by filter paper disc method; conditions: read-out: DIZ
Aspergillus niger [6] = experiment: Antifungal activity against Aspergillus niger MTCC 1881 measured after 2 days by broth dilution method
Outline: (§2)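 MIC is the lowest concentration that arrests growth of the organism.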

Staphylococcus aureus [7] = experiment: Antibacterial activity against Staphylococcus aureus ATCC 19433 measured after 24 hrs by broth dilution method; outline: as §2
Escherichia coli [8] = experiment: Antibacterial activity against Escherichia coli ATCC 8739 measured after 24 hrs by broth dilution method; outline: as §2
Escherichia coli [9] = experiment: Antibacterial activity against Escherichia coli ATCC 8739 at 200 ug/mL measured after 24 hrs by filter paper disc method; conditions: ATCC 8739, 24 h, read-out: DIZ
Proteus vulgaris [10] = experiment: Bactericidal activity against Proteus vulgaris […] measured after 24 hrs by broth dilution method; outline: as §1
Bacillus spizizenii [11] = experiment: Bactericidal activity against Bacillus subtilis ATCC 6633 measured after 24 hrs by broth dilution method; outline: as §1
Aspergillus flavus [12] = experiment: Antifungal activity against Aspergillus flavus MTCC 1884 measured after 2 days by broth dilution method; outline: as §2
Escherichia coli [13] = experiment: Ratio of MBC to MIC for Escherichia coli ATCC 8739
Escherichia coli [14] = experiment: Bactericidal activity against Escherichia coli ATCC 8739 measured after 24 hrs by broth dilution method; outline: as §1
Aspergillus flavus [15] = experiment: Ratio of MFC to MIC for Aspergillus flavus MTCC 1884
Aspergillus niger [16] = experiment: Ratio of MFC to MIC for Aspergillus niger MTCC 1881
Staphylococcus aureus [17] = experiment: Antibacterial activity against Staphylococcus aureus ATCC 19433 at 200 ug/mL measured after 24 hrs by filter paper disc method; conditions: ATCC 19433, 24 h, read-out: DIZ
Staphylococcus aureus [18] = experiment: Ratio of MBC to MIC for Staphylococcus aureus ATCC 19433
Bacillus spizizenii [19] = experiment: Antibacterial activity against Bacillus subtilis ATCC 6633 at 200 ug/mL measured after 24 hrs by filter paper disc method; conditions: ATCC 6633, 24 h, read-out: DIZ
Aspergillus flavus [20] = experiment: Antifungal activity against Aspergillus flavus MTCC 1884 at 200 ug/mL incubated at 4 degC for 24 hrs followed by subsequent incubation at 37.5 degC for 3 days by poisoned food method; conditions: read-out: DIZ
Proteus vulgaris [21] = experiment: Antibacterial activity against Proteus vulgaris […] measured after 24 hrs by broth dilution method; outline: as §2
Aspergillus niger [22] = experiment: Fungicidal activity against Aspergillus niger MTCC 1881 measured after 2 days by broth dilution method; outline: as §1
Aspergillus flavus [23] = experiment: Fungicidal activity against Aspergillus flavus MTCC 1884 measured after 2 days by broth dilution method; outline: as §1
Bacillus spizizenii [24] = experiment: Antibacterial activity against Bacillus subtilis ATCC 6633 measured after 24 hrs by broth dilution method; outline: as §2

Row | Structure (SMILES) | MBC (Staphylococcus aureus [2]) [µg] | zone of inhibition at 200 µg/mL (Aspergillus niger [3]) [mm] | zone of inhibition at 200 µg/mL (Proteus vulgaris [5]) [mm] | MIC (Aspergillus niger [6]) [µg] | MIC (Staphylococcus aureus [7]) [µg] | MIC (Escherichia coli [8]) [µg] | zone of inhibition at 200 µg/mL (Escherichia coli [9]) [mm] | MBC (Proteus vulgaris [10]) [µg] | MBC (Bacillus spizizenii [11]) [µg] | MIC (Aspergillus flavus [12]) [µg/mL] | Ratio (Escherichia coli [13]) | MBC (Escherichia coli [14]) [µg] | Ratio (Aspergillus flavus [15]) | zone of inhibition at 200 µg/mL (Staphylococcus aureus [17]) [mm] | zone of inhibition at 200 µg/mL (Bacillus spizizenii [19]) [mm] | zone of inhibition at 200 µg/mL (Aspergillus flavus [20]) [mm] | MIC (Proteus vulgaris [21]) [µg] | MFC (Aspergillus niger [22]) [µg] | MFC (Aspergillus flavus [23]) [µg] | MIC (Bacillus spizizenii [24]) [µg/mL] | further results
1 | Cc1nc(-c2ccc(-c3ccc(CO)cc3)cc2)c(C)s1 | >200 | 14.5 | 17.6 | 25 | 12.5 | 25 | 23.8 | >200 | 100 | 25 (≈ 84.6 µM) | >2 | 100 | >2 | 21.6 | 20 | 17.1 | 100 | 200 | 100 |  | Ratio (Bacillus spizizenii [1]): >2; Ratio (Proteus vulgaris [4]): >2; Ratio (Aspergillus niger [16]): >2; Ratio (Staphylococcus aureus [18]): >2
2 | COc1cccc(-c2ccc(-c3nc(C)sc3C)cc2)c1 |  | 6.32 | 18.8 |  |  |  | 19.2 |  |  |  |  |  |  | 17.5 | 15.2 | 9.11 |  |  |  |  | 
3 | COc1ccc(-c2ccc(-c3nc(C)sc3C)cc2)cc1 | >200 | 23.4 | 21.6 | 12.5 | 50 | 12.5 | 27.1 | 100 | 100 | 25 (≈ 84.6 µM) | 2 | 25 | 2 | 25.5 | 22.1 | 24.9 | 25 | 100 | 50 | 6.25 (≈ 21.2 µM) | 
4 | Cc1ccc(-c2ccc(-c3nc(C)sc3C)cc2)cc1 | >200 | 19.7 | 19.5 | 25 | 100 | 12.5 | 24.2 | 100 | 100 | 25 (≈ 89.5 µM) |  | 100 |  | 23.1 | 21.1 | 21.3 | 50 | >200 | 100 |  | 
5 | Cc1cc(C)c(-c2ccc(-c3nc(C)sc3C)cc2)c(C)c1 | 100 | 25.2 | 22.1 | 6.25 | 25 | 6.25 | 28 | 50 | 50 | 12.5 (≈ 40.7 µM) | 2 | 12.5 | 2 | 26.1 | 24.6 | 27.8 | 12.5 | 100 | 25 | 6.25 (≈ 20.3 µM) | 
6 | Cc1nc(-c2ccc(-c3cccc(C=O)c3)cc2)c(C)s1 |  | 3.92 | 7.39 |  |  |  | 9.56 |  |  |  |  |  |  | 8.02 | 6.65 | 6.29 |  |  |  |  | 
7 | CC(=O)N1CCN(c2ccc(OCC3COC(Cn4ccnc4)(c4ccc(Cl)cc4Cl)O3)cc2)CC1 (stereo not given) [KETOCONAZOLE] |  | 25.4 |  | 6.25 |  |  |  |  |  | 12.5 (≈ 23.5 µM) |  |  |  |  |  | 28.4 |  |  |  |  | 
8 | Cc1nc(-c2ccc(-c3ccc(O)cc3)cc2)c(C)s1 | 100 | 13.6 | 20 | 50 | 25 | 25 | 21.1 | 200 | 200 | 25 (≈ 88.8 µM) | >2 | >200 | >2 | 19.2 | 17.7 | 15.3 | 50 | 200 | 100 |  | Ratio (Bacillus spizizenii [1]): >2; Ratio (Proteus vulgaris [4]): >2; Ratio (Aspergillus niger [16]): >2; Ratio (Staphylococcus aureus [18]): >2
9 | Cc1nc(-c2ccc(-c3ccc(F)c(C)c3)cc2)c(C)s1 |  |  | 15.2 |  |  |  | 18.1 |  |  |  |  |  |  | 16.4 | 14.6 | 5.63 |  |  |  |  | 
10 | COc1ccc(-c2ccc(-c3nc(C)sc3C)cc2)cc1OC | 50 | 22.5 | 20.9 | 25 | 25 | 50 | 25.6 | 100 | 100 |  |  | 200 |  | 24.1 | 22 | 24.2 | 25 | 100 | 200 | 12.5 (≈ 38.4 µM) | Ratio (Proteus vulgaris [4]): 2; Ratio (Staphylococcus aureus [18]): 2
11 | Cc1nc(-c2ccc(-c3ccc(C(F)(F)F)cc3)cc2)c(C)s1 |  |  | 6.91 |  |  |  | 8.7 |  |  |  |  |  |  | 7.86 | 5.37 |  |  |  |  |  | 
12 | O=C(O)c1cn(C2CC2)c2cc(N3CCNCC3)c(F)cc2c1=O [CIPROFLOXACIN] |  |  | 23.2 |  | 6.25 | 6.25 | 29.8 |  |  |  |  |  |  | 27 | 25.5 |  |  |  |  | 6.25 (≈ 18.9 µM) | 
13 | Cc1nc(-c2ccc(-c3ccc(I)cc3)cc2)c(C)s1 |  | 8 | 15.1 |  |  |  | 16.2 |  |  |  |  |  |  | 14.8 | 12.1 | 9.57 |  |  |  |  | 
